First the molecules themselves.
B1: Osa-1-4 twister ribozyme (parent)
chain: CCGCCUAACACUGCCAAUGCCGGUCCCAAGCCCGGAUAAAAGUGGAGGGGGCGG

This note sets out measurements from the RNAGym collection of RNA variant scans (doi:10.1002/anie.201605470).

Variants of B1 are the subject of this data set. Briefly: self-cleavage, relative activity (ratio to wild type); higher = more cleavage; co-transcriptional. A digest of the protocol: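 A DNA template for a 54-nucleotide Oryza sativa twister ribozyme was synthesised with 97 % wild-type base and 1 % of each other base at the 48 positions downstream of the cleavage site. It was transcribed in vitro for 2 h at 37 °C, allowing co-transcriptional self-cleavage, then reverse-transcribed with a template-switching oligonucleotide, PCR-amplified and deep-sequenced. Cleavage status was scored from reads with or without upstream sequence. Relative activity is fraction cleaved normalised to wild type.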
As to CCGCCUAACACGGCCCAUGCCGGUCCCAAGCCCGGAUAAAAGUGGAGGGGGCGG [A16C U12G], the self-cleavage was 0.09.
Next, CCGCCUAACACAGCCCAUGCCGGUCCCAAGCCCGGAUAAAAGUGGAGGGGGCGG [A16C U12A]: 0.71.
In the case of CCGCCUAACACCGCCCAUGCCGGUCCCAAGCCCGGAUAAAAGUGGAGGGGGCGG [A16C U12C] it was 0.44; in that of CCGCCUAACACUGCCCAUGCCGGUCCCAAGCCCGGAUAAAAGUGGAGGGGGCAG [A16C G53A], 0.65; in that of CCGCCUAACACUGCCCAUGCCGGUCCCAAGCCCGGAUAAAAGUGGAGGGGGCCG [A16C G53C], 0.09.
Next, CCGCCUAACACUGCCCAUGCCGGUCCCAAGCCCGGAUAAAAGUGGAGGGGGCUG [A16C G53U]: 0.25.
In the case of CCGCCUAACACUGCCCAUGCCGGUCCCAAGCCCGCAUAAAAGUGGAGGGGGCGG [A16C G35C], the self-cleavage worked out at 0.17.
Next, CCGCCUAACACUGCCCAUGCCGGUCCCAAGCCCGAAUAAAAGUGGAGGGGGCGG [A16C G35A]: 0.61.
Next, CCGCCUAACACUGCCCAUGCCGGUCCCAAGCCCGUAUAAAAGUGGAGGGGGCGG [A16C G35U]: 0.64; CCGCCUAACACUGCCCAUCCCGGUCCCAAGCCCGGAUAAAAGUGGAGGGGGCGG [A16C G19C]: 0.13.
In the case of CCGCCUAACACUGCCCAUUCCGGUCCCAAGCCCGGAUAAAAGUGGAGGGGGCGG [A16C G19U] it was 0.19; in that of CCGCCUAACACUGCCCAUACCGGUCCCAAGCCCGGAUAAAAGUGGAGGGGGCGG [A16C G19A], 0.62; in that of CCGCCUAACACUGCCCAUGCCGGUCCCAAGCCCGGAUAAAACUGGAGGGGGCGG [A16C G42C], 0.11.
In the case of CCGCCUAACACUGCCCAUGCCGGUCCCAAGCCCGGAUAAAAUUGGAGGGGGCGG [A16C G42U], the self-cleavage was determined as 0.52.
In the case of CCGCCUAACACUGCCCAUGCCGGUCCCAAGCCCGGAUAAAAAUGGAGGGGGCGG [A16C G42A] it was 0.6; in that of CCGCCUAACACUGCCCAUGCCGGUCCCAAGCCCGGAUAAAAGUGGAAGGGGCGG [A16C G47A], 0.14.
Next, CCGCCUAACACUGCCCAUGCCGGUCCCAAGCCCGGAUAAAAGUGGAUGGGGCGG [A16C G47U]: 0.13; CCGCCUAACACUGCCCAUGCCGGUCCCAAGCCCGGAUAAAAGUGGACGGGGCGG [A16C G47C]: 0.05; CCGCCUAACACUGCCCAUGCCGGUCCCAAGGCCGGAUAAAAGUGGAGGGGGCGG [A16C C31G]: 0.1.
In the case of CCGCCUAACACUGCCCAUGCCGGUCCCAAGUCCGGAUAAAAGUGGAGGGGGCGG [A16C C31U] it was 0.55; in that of CCGCCUAACACUGCCCAUGCCGGUCCCAAGACCGGAUAAAAGUGGAGGGGGCGG [A16C C31A], 0.04.
Take CCGCCUAACACUGCCCAUGCCAGUCCCAAGCCCGGAUAAAAGUGGAGGGGGCGG [A16C G22A]: the self-cleavage was 0.76.
In the case of CCGCCUAACACUGCCCAUGCCUGUCCCAAGCCCGGAUAAAAGUGGAGGGGGCGG [A16C G22U] it was 0.31; in that of CCGCCUAACACUGCCCAUGCCCGUCCCAAGCCCGGAUAAAAGUGGAGGGGGCGG [A16C G22C], 0.07; in that of CCGCCUCACACUGCCGAUGCCGGUCCCAAGCCCGGAUAAAAGUGGAGGGGGCGG [A16G A7C], 0.08.
In the case of CCGCCUGACACUGCCGAUGCCGGUCCCAAGCCCGGAUAAAAGUGGAGGGGGCGG [A16G A7G], the self-cleavage came to 0.61.
In the case of CCGCCUAACACUGCCCAUGCCGGUCCCAAGCCCCGAUAAAAGUGGAGGGGGCGG [A16C G34C] it was 0.23.
Regarding CCGCCUAACACUGCCCAUGCCGGUCCCAAGCCCUGAUAAAAGUGGAGGGGGCGG [A16C G34U], the self-cleavage came out at 0.34.
In the case of CCGCCUAACACUGCCCAUGCCGGUCCCAAGCCCAGAUAAAAGUGGAGGGGGCGG [A16C G34A] it was 0.44; in that of CCGCCUAACACUGCCCAUGGCGGUCCCAAGCCCGGAUAAAAGUGGAGGGGGCGG [A16C C20G], 0.12.
For CCGCCUAACACUGCCCAUGACGGUCCCAAGCCCGGAUAAAAGUGGAGGGGGCGG [A16C C20A], the self-cleavage amounted to 0.83.
In the case of CCGCCUAACACUGCCCAUGUCGGUCCCAAGCCCGGAUAAAAGUGGAGGGGGCGG [A16C C20U] it was 0.93; in that of CCGCCUAACACUGCCCAUGCCGGUCCCAAGCCCGGAUAAAAGUGGAGGGCGCGG [A16C G50C], 0.82.
For the variant CCGCCUAACACUGCCCAUGCCGGUCCCAAGCCCGGAUAAAAGUGGAGGGAGCGG [A16C G50A], the self-cleavage stood at 0.71.
In the case of CCGCCUAACACUGCCCAUGCCGGUCCCAAGCCCGGAUAAAAGUGGAGGGUGCGG [A16C G50U], the self-cleavage was determined as 0.97.
Next, CCGCCUAACACUGCCCAUGCAGGUCCCAAGCCCGGAUAAAAGUGGAGGGGGCGG [A16C C21A]: 0.45.
Next, CCGCCUAACACUGCCCAUGCUGGUCCCAAGCCCGGAUAAAAGUGGAGGGGGCGG [A16C C21U]: 0.93.
In the case of CCGCCUAACACUGCCCAUGCGGGUCCCAAGCCCGGAUAAAAGUGGAGGGGGCGG [A16C C21G] it was 0.08; in that of CCGCCUAACACUGCCCAUGCCGGUCCCAAGCCCGGAUAAAAGUGGAGGGGCCGG [A16C G51C], 0.12; in that of CCGCCUAACACUGCCCAUGCCGGUCCCAAGCCCGGAUAAAAGUGGAGGGGUCGG [A16C G51U], 0.35.
Take CCGCCUAACACUGCCCAUGCCGGUCCCAAGCCCGGAUAAAAGUGGAGGGGACGG [A16C G51A]: the self-cleavage stood at 0.53.
In the case of CCGCCUAACACUGCCCAUGCCGGCCCCAAGCCCGGAUAAAAGUGGAGGGGGCGG [A16C U24C] it was 0.17.
In the case of CCGCCUAACACUGCCCAUGCCGGACCCAAGCCCGGAUAAAAGUGGAGGGGGCGG [A16C U24A] it was 0.11; in that of CCGCCUAACACUGCCCAUGCCGGGCCCAAGCCCGGAUAAAAGUGGAGGGGGCGG [A16C U24G], 0.04; in that of CCGCCUAACACUGCCCAUGCCGGUCCCAAGCUCGGAUAAAAGUGGAGGGGGCGG [A16C C32U], 0.09.
For the variant CCGCCUAACACUGCCCAUGCCGGUCCCAAGCGCGGAUAAAAGUGGAGGGGGCGG [A16C C32G], the self-cleavage is 0.12.
Next, CCGCCUAACACUGCCCAUGCCGGUCCCAAGCACGGAUAAAAGUGGAGGGGGCGG [A16C C32A]: 0.07; CCGCCUAACACUGCCCAUGCCGGUCCCAAGCCCGGAUAAAAGUAGAGGGGGCGG [A16C G44A]: 0.95.
